High-throughput results deposited in PubChem BioAssay by several laboratories.
Most compounds without a hit are left out; they make up all but 2.6% or so of the library.
Myeloid diff 2: compounds promoting myeloid differentiation | ER-HoxA9 myeloid progenitors, lysozyme-GFP differentiation, flow cytometry | calls only at 10 µM | 360,000 tested, 1% active;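 active means normalized GFP-positive differentiation at or above the plate's own cutoff, the solvent-only control mean plus 3 SD; inconclusive means no clear call, values can overlap the other calls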;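 further: cells exposed to compound for four days before flow analysis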
Rce1 inhib: blocks yeast Ras-converting enzyme; calls only; Q03530; yeast membranes, quenched prenylated peptide cleavage fluorescence; 290,000 tested, 0.27% active; AID 2563;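 active means fall in fluorescence gain of 50% or more versus controls, with final raw signal at or below 3038400; inconclusive means same 50% fall but final raw signal above 3038400; inactive means fall in fluorescence gain under 50%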;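 further: plate controls were neutral control wells for no effect and wells lacking membranes for full effect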
Target sequence (Q03530 whole entry, looked up): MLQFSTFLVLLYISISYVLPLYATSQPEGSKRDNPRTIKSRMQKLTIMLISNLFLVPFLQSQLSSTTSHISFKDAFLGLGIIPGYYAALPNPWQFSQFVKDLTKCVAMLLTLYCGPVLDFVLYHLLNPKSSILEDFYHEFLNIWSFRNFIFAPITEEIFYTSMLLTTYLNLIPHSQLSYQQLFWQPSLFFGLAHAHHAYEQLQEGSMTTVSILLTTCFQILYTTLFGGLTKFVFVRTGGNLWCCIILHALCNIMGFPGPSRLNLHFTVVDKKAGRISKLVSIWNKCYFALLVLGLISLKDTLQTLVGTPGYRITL
GRK2 aptamer HTS: blocks RNA aptamer binding to human GRK2. bead flow cytometry, FAM-aptamer displacement from GRK2. inhibition of aptamer binding, % at 10 µM. 330,000 tested, 0.59% active;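 active means inhibition of aptamer binding above 40%, roughly 3 SD of noise, on plates passing a quality check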;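 further: median bead fluorescence of bound FAM aptamer so fluorescent compounds give negative values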
T cell HTS: T cell immune modulation candidate | 2C CD8+ T cell-vesicle binding, flow cytometry; active compounds read low | response (vesicle binding), % at 7 µM | 330,000 tested, 0.068% active | AID 2052;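 active means response, share of CD8 T cells binding vesicles, and their 90th percentile fluorescence all below set limits, cut at about 80% in these data, passing the limit was not always enough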;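 further: values below 100% mean blocked vesicle binding to the CD8+ T cells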
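System: murine 2C transgenic CD8+ T lymphocytes; also added: QL9-loaded Drosophila micro-vesicles; times: binding 1.5 h at 37 °C; measured by: flow cytometry, PE anti-B7-1 (FL2) versus Alexa647 anti-CD8 (FL8), PFA-fixed; control set: Peptide-free naked vesicles (low) and QL9 vesicles with 0.7% DMSO vehicle (high)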
Rin1 Abl inh: inhibitors of human Rin1-Abl protein interaction. TR-FRET Rin1/Abl binding, biochemical. inhibition, % at 7.35 µM. 360,000 tested, 0.4% active. AID 588664; in the data active means inhibition above about 5%, passing the limit was not always enough
SKN-1 inh: blocks SKN-1 activity in C. elegans | C. elegans VP596 Pgst-4::GFP/RFP ratio, acrylamide-induced, 24 h | inhibition, % at 21.8 µM | 360,000 tested, 0.49% active;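 active means interference check ratio from 0.5 to 1.5 plus GFP to RFP signal ratio inhibition reaching or exceeding a fixed threshold, cut at about 30% in these data, passing the limit was not always enough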
An asterisk follows results filed as active; i = inactive; ? = inconclusive; / = no result shown; + = active, no number.

SMILES | Myeloid diff 2 | Rce1 inhib | GRK2 aptamer HTS | T cell HTS | Rin1 Abl inh | SKN-1 inh
O=C(Nc1ccncc1)c1cc(S(=O)(=O)N2CCN(c3ccccc3)CC2)ccc1Cl | i | i | 0 | 177 | 5 | -20
CCN(CC)c1cc(C)c2cc(NC(=O)c3ccccc3OC)ccc2n1 | + | i | 1 | 612 | -1 | 5
Clc1ccc(Nc2ncnc3ccc(Br)cc23)cc1 | i | i | 1 | 267 | -12 | 36*
O=C(NNC1=C(C(=O)C(F)(F)F)CCC1)c1ccccc1Cl | i | i | 0 | 264 | -1 | 8
COc1ccc(S(=O)(=O)N2CCCCC2)cc1NC(=O)c1cc(C)on1 | i | i | 0 | 310 | 2 | 1
COc1ccc(-c2cc(-c3ccccc3)n[nH]2)c(O)c1 | i | i | 1 | 432 | 0 | 35*
N=c1c(C(=O)NCc2ccc(F)cc2)cc2c(=O)n3ccccc3nc2n1Cc1cccnc1 | i | + | 0 | 192 | -3 | -20
Cc1ccc(/C(N)=N/OC(=O)c2ccco2)cc1 | i | i | 0 | 276 | -1 | 85*
CC(C)(C)n1nnnc1C(c1cccs1)N(Cc1ccccc1)Cc1cccnc1 (centres undefined) | i | i | 8 | 265 | 0 | -22
CN1CCN(S(=O)(=O)c2ccc(N(C)Cc3cccc(F)c3)nc2)CC1 | i | / | 2 | 432 | 1 | -9
CCOC(=O)c1c(C)[nH]c(C(=O)OCC(=O)N2CCN(S(=O)(=O)c3ccccc3)CC2)c1C | i | i | 4 | 174 | 1 | 42*
Cc1cc(C)c(S(=O)(=O)N2CCCC(C(=O)NC3CC3)C2)c(C)c1 (centres undefined) | i | i | 0 | 0 | 2 | 16
NC(=O)c1cc(S(=O)(=O)Nc2cccc(Cl)c2)cs1 | i | i | 0 | 190 | -2 | 10
Cc1cccc(NC(=O)c2nc[nH]c2C(=O)NCCCCNC(=O)c2[nH]cnc2C(=O)Nc2cccc(C)c2)c1 | i | / | 4 | 474 | 4 | 0
CCOC(=O)c1ccc(NC(=O)NNC(=O)CCc2ccc(OC)cc2)cc1 | + | i | 1 | 285 | 1 | 0
CN(Cc1ccccc1)Cc1nc2c([nH]1)c(=O)n(C)c(=O)n2C | + | i | 4 | 315 | -2 | -25
Nc1nnnn1/N=C/c1cccc(Oc2ccccc2)c1 | i | i | 2 | 364 | 0 | 6
CC1=C(C(=O)Nc2ccccc2C(=O)NCc2ccccc2)SCCO1 | i | i | 0 | 434 | -3 | 20
Cc1ccc(S(=O)(=O)/N=C2\C(=O)c3ccccc3C([O-])=C2n2cc[n+](CCC(C)C)c2)cc1 | / | i | 0 | 798 | -8 | 22
Cc1ccc(C(=O)Nc2ccc3c(c2)C(=O)N(CC2CCCO2)C3=O)cc1 (centres undefined) | i | i | 1 | 65* | -1 | 4
Nc1c(Cl)cc(C2=NCCn3nc4cc(C(F)(F)F)ccc4c32)cc1Cl | i | + | 0 | 168 | -3 | 17
CCOC(=O)CCc1n[nH]c(=O)[nH]c1=O | i | i | 0 | 188 | 0 | -11
CCC(C)NC(=O)Cn1cnc2sc(C)c(S(=O)(=O)N3CCN(c4ncccn4)CC3)c2c1=O (centres undefined) | i | i | 0 | 301 | 2 | -3
CCN(CC)c1ccc(/C=N/NC(=O)c2ccc3nc[nH]c3c2)c(O)c1 | + | / | / | 251 | -6 | 9
Cc1cc(N2CCOCC2)nc2ccc(NC(=O)C3CCC(C)CC3)cc12 (centres undefined) | i | i | 1 | 235 | -8 | 35*
SMILES | Myeloid diff 2 | Rce1 inhib | GRK2 aptamer HTS | T cell HTS | Rin1 Abl inh | SKN-1 inh
O=C(Nc1cccc(Cl)c1)c1ccccc1 | i | / | 0 | 507 | 1 | 4
CN(C)S(=O)(=O)N(CC(=O)Nc1ccc(S(=O)(=O)N2CCCC2)cc1)c1ccccc1 | i | i | 0 | 0 | -2 | 3
Cc1nc2ccc(C(=O)N3CCCC(CO)(Cc4ccc(F)cc4F)C3)cc2nc1C (centres undefined) | i | i | 4 | 105 | -2 | -3
CCn1c(C)c(C)c2cc(C(=O)N3CCc4ccccc4C3)ccc21 | ? | i | 2 | 96 | 5 | 42*
Fc1ccc(OCCOCCN2CCNCC2)cc1 | i | i | 7 | 506 | 0 | 7
C=CCN1C(=O)[C@@H]2Cc3c([nH]c4ccccc34)C(c3ccc(O)cc3)N2C1=S (some centres undefined) | + | i | 2 | 102 | 2 | -4
CCN(C(=O)CN1C(=O)S/C(=C\c2cccc(Cl)c2)C1=O)C1CCS(=O)(=O)C1 (centres undefined) | i | i | 1 | 312 | 0 | 37*
COC1C(OC(=O)/C=C/C=C/C=C/C=C/C(=O)O)CCC2(CO2)C1C1(C)OC1CC=C(C)C (centres undefined) (tested in a mixture with another compound) | / | / | / | / | 2 | -1
CC(=O)c1ccc(Nc2ccc([N+](=O)[O-])c3nonc23)cc1 | i | i | 2 | 242 | -18 | 15
COc1ccc(C(CNC(=O)COc2ccc(C)c(C)c2)N2CCCCC2)cc1 (centres undefined) | i | i | 0 | 406 | 0 | 3
Cc1ccc(N/C(=N/S(=O)(=O)c2cccs2)c2ccccc2)c(C)c1 | + | i | 0 | 230 | 0 | 5
CC(C)CCNC(=O)c1cc(S(=O)(=O)N2CCC3(CC2)OCCO3)ccc1F | i | / | / | / | 0 | -8
CCN(CC)c1nc2cc(OC)ccc2cc1C#N | + | i | 0 | 595 | -8 | 10
N#CCC(=O)N/N=C/c1ccc(N2N=C(c3ccccc3)CC2c2ccccc2)cc1 (centres undefined) | + | i | 67* | 249 | 2 | 19
O=C(C1CCN(S(=O)(=O)c2cc(Cl)ccc2Cl)CC1)N1CCOCC1 | i | i | 0 | 707 | 2 | 12
COc1ccc(Cl)cc1C(=O)Nc1ccccc1N1CCCCC1 | i | i | 0 | 462 | -3 | 35*
CCCCNC(=O)c1onc(CSc2ccc(OC)cc2)c1C(=O)O | i | i | 2 | 368 | 4 | -7
O=C(CSc1nc2ccccc2c(=O)n1-c1ccc(F)cc1)Nc1ccc(N2CCOCC2)cc1 | i | i | 1 | 274 | 2 | 2
O=C(NC(c1ccc(-c2ccccc2)cc1)c1cnccn1)C1CCN(Cc2cccs2)CC1 (centres undefined) | i | / | / | / | -1 | 46*
COC(=O)c1c(C)[nH]c(C(=O)/C=C/c2ccc(C)cc2)c1C | i | i | 2 | 509 | -5 | 3
Cc1[nH]c2ccccc2c1C(=O)C(C)OC(=O)c1ccc(NC(=O)CC#N)cc1 (centres undefined) | + | i | 12 | 405 | -3 | -3
CCC1(c2ccccc2)NC(=O)N(CC(=O)NCC2COc3ccccc3O2)C1=O (centres undefined) | i | / | / | / | 0 | 5
COc1ccc(CCNC(=O)COc2ccccc2[N+](=O)[O-])cc1OC | i | / | 2 | 626 | -4 | 0
CCc1nnc(NC(=O)CSc2nnc(COc3cccc(C)c3)o2)s1 | i | i | 0 | 132 | 5 | 54*
